{"data": "Measured values pooled from the literature", "note": "Each line is one published result; the experiments were not run side by side."}
{"Structure (SMILES)": "Cc1ncc(C)n2nc(/C=C/c3nc(N4CCCC4)cc(N4CCOCC4)n3)nc12", "host": "male Sprague-Dawley rat", "medium": "plasma", "route": "oral", "dose": "0.3 mg/kg", "Tmax": "162 min"}
{"Structure (SMILES)": "COc1ccc2c3c1O[C@H]1C[C@@H](OC(=O)c4ccccc4)C=C[C@@]31CCN(C)C2", "host": "rat", "medium": "brain", "route": "intravenous", "dose": "5 mg/kg", "Tmax": "4.8 min"}
{"Structure (SMILES)": "CC(C)(C)[C@H](NC(=O)[C@H](CCONC(=N)N)NC(=O)Cc1ccc(CNC(=N)N)cc1)C(=O)N[C@@H](CCONC(=N)N)C(=O)NCc1ccc(C(=N)N)cc1", "host": "male Sprague-Dawley rat", "medium": "plasma", "route": "intraperitoneal", "dose": "2.5 mg/kg", "Tmax": "30 min"}
{"Structure (SMILES)": "O=C(Nc1cccnn1)N1CCN([C@@H]2CCOc3cc(C(F)(F)F)ccc32)CC1", "host": "male Sprague-Dawley rat", "medium": "plasma", "route": "oral", "dose": "1 mg/kg", "Tmax": "40.2 min"}
{"Structure (SMILES)": "Cl.Cl.O=C(CCN1CCCCC1)c1ccc(-c2ccc(C(=O)CCN3CCCCC3)cc2)cc1", "host": "Sprague-Dawley rat", "medium": "plasma", "route": "intravenous", "dose": "5 mg/kg", "Tmax": "1.8 min"}
{"Structure (SMILES)": "CCCCCCCC(=O)N[C@@H](CCCCN)C(=O)N[C@@H](CCCCN)C(=O)N[C@@H](C)C(=O)N[C@@H](CC(C)C)C(=O)N[C@@H](CCCCN)C(=O)N[C@@H](CC(C)C)C(=O)N[C@@H](C)C(=O)N[C@@H](CCCCN)C(=O)N[C@@H](CCCCN)C(=O)N1CCC[C@H]1C(=O)N[C@@H](CC(C)C)C(=O)N[C@@H](CCCCN)C(=O)N[C@@H](CC(C)C)C(=O)N[C@@H](CC(C)C)C(=O)N[C@@H](CCCCN)C(N)=O", "host": "male Sprague-Dawley rat", "medium": "blood", "route": "intravenous", "dose": "3 mg/kg", "notes": "infusion", "Tmax": "40.2 min"}
{"Structure (SMILES)": "CN(C)C(=O)Oc1cc(OC(=O)N(C)C)cc(-c2cc3ccc(O)cc3o2)c1", "host": "male rat", "medium": "plasma", "route": "oral", "dose": "5 mg/kg", "Tmax": "94.8 min"}
{"Structure (SMILES)": "COC(=O)C(NC(=O)c1cn(CCCCCF)c2ccccc12)C(C)(C)C (centres unmarked)", "host": "male Sprague-Dawley rat", "medium": "plasma", "route": "subcutaneous", "dose": "50 µg/kg", "Tmax": "42.5 min"}
